Screening results as filed in PubChem.
Casp6 inh = caspase-6 (human) enzyme inhibition | P55212 | purified caspase-6, Z-VEID-R110 cleavage fluorescence | inhibition, % at 12.5 µM | 350,000 compounds, 0.53% hits | AID 686996;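 active = mean inhibition across replicates at least about 35%, with every replicate also reaching that limit, limit read from the data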;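 also: 0% = median of neutral control wells and 100% = no fluorescence left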
SIRT5 inh = sirtuin-5 (human) deacylase inhibition | Purified SirT5, succinyl-peptide AMC, trypsin-coupled fluorescence | inhibition, % at 15 µM | AID 652115 | 330,000 compounds, 1.1% hits; in the data active = inhibition above about 15%
Target sequence (Q9NXA8 whole entry, looked up): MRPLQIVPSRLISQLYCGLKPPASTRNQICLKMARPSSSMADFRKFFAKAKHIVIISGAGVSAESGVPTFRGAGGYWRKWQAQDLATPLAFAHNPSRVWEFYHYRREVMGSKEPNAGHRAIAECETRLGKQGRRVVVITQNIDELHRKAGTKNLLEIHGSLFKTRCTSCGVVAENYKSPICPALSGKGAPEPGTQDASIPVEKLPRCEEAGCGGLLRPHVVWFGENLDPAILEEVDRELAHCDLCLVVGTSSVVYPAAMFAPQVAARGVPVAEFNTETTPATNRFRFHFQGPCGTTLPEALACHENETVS
NSD2 inh = blocks human histone methyltransferase NSD2 | O96028 | NSD2 peptide methylation, AlphaScreen, 120 min | inhibition, % at 12.5 µM | 310,000 compounds, 0.54% hits | AID 743445; in the data active = inhibition above about 50%
UCH37 DUB inh = human UCH37 deubiquitinating enzyme inhibition; 330,000 compounds, 0.33% hits; inhibition, % (concentration not given with the values); purified proteasome/UCH37, Ub-AMC cleavage fluorescence;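 active = mean inhibition over replicate wells above about 20%, limit read from the data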;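 also: 0% = compound-free wells with enzyme and 100% = wells lacking proteasome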
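Schedule: 30 min plus 25 min, room temperature / Material: human UCH37 within purified proteasomes / Technique: AMC fluorescence intensity at 355/460 nm / Buffer or medium: pH 7.4 Tris-HCl (50 mM) with ovalbumin, ATP-MgCl2, DTT / Controls: wells without proteasome as full block, compound-free enzyme plus substrate as uninhibited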
FGF22 binding = shifts melting point of recombinant human FGF22. activity (Tm shift, normalised), % at 9.99 µM. Q9HCT0. recombinant FGF22 thermal shift, SYPRO orange fluorescence; percent of sucrose octasulfate shift, DMSO zero. 340,000 compounds, 1.5% hits. AID 651658;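 active = mean Tm shift, scaled 0 neutral to 100 positive control, at about 1.3% or above, every replicate too, limit read from the data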
Target sequence (Q9HCT0 whole entry, looked up): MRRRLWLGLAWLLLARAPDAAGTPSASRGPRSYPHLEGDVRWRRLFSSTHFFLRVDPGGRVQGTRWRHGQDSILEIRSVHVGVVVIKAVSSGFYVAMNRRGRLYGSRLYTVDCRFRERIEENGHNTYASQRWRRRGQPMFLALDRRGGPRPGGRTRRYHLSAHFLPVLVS
An asterisk follows results filed as active; / = no result given; ! = a repeat was not active. Most compounds without a hit are left out; they make up all but 2.6% or so of the library.

SMILES	Casp6 inh	SIRT5 inh	NSD2 inh	UCH37 DUB inh	FGF22 binding
O=C(C[C@H]1C[C@H]2c3cc(NC(=O)Nc4ccccc4F)ccc3O[C@H]2[C@@H](CO)O1)NCc1ccncc1	-2	16*	/	/	0
CN1CCN(CCC(=O)N/N=C/c2cc([N+](=O)[O-])ccc2OC(F)F)CC1	-10	23*	6	/	0
Oc1ccc(NCc2cccc(OCc3ccccc3)c2)cc1	5	-2	13	-2	-1
C[C@H](CO)N1C[C@H](C)[C@H](CN(C)CC2CC2)Oc2ncc(C#CC3(O)CCCC3)cc2C1=O	0	18*	/	/	/
C[C@@H]1CN([C@@H](C)CO)C(=O)c2cc(NC(=O)CCCN(C)C)ccc2O[C@@H]1CN(C)Cc1ccccc1	-2	-5	/	/	0
O=C(C1CCOCC1)N1CC(=O)N2[C@@H](CO)[C@H](c3ccc(C#CC4CC4)cc3)[C@@H]2C1	3	1	/	/	/
CC(Cn1cnc([N+](=O)[O-])n1)=NNC(=O)c1ccccc1	/	/	/	4	/
Cc1ccc(S(=O)(=O)N(C)C(=O)NC(=O)NS(=O)(=O)c2ccccc2)cc1	2	3	-3	0	44*
NC(=S)N=Nc1c(O)n(CCCl)c2ccccc12	-2	19*	2	3	0
COCC(=O)N1[C@@H]2CN(C(=O)Nc3ccccc3F)c3ccccc3[C@@H]2[C@@H]1CO	36*	12	/	/	-2
COc1ccc(OC)c(N=Nc2c(O)c3ccccc3[nH]c2=O)c1	3	/	6	11	43*
O=S(=O)(Nc1cccc(S(=O)(=O)N2CCCC2)c1)c1cccs1	-1	/	0	3	43*
CCC(CO)Oc1cc(NC(=O)c2ccc(N)cc2)c2ncn(C(C)C)c2c1 (configuration not stated)	38*	-1	/	4	0
CC(C)(C)c1csc(N/N=C/c2cccnc2)n1	0	3	0	/	44*
CCc1ccc(C(O)c2ncc(-c3ccccc3F)[nH]2)cc1 (configuration not stated)	2	-6	0	/	0
O=C1CCCN1CCc1cccc2ccccc12	-2	-5	2	0	43*
O=C(Nc1ccccc1)c1cc(Cl)nc2ccccc12	/	/	-1	7	/
CC(C)(C)NC(=O)COC(=O)c1ccc(Cl)nc1	2	-7	-1	2	43*
COc1cccc(C2=NOC(C(=O)Nc3cccnc3Cl)C2)c1 (configuration not stated)	2	-1	4	1	44*
C[C@H]1CN([C@@H](C)CO)C(=O)c2ccccc2-c2ccccc2CO[C@H]1CN(C)Cc1cccc2c1OCCCO2	-2	-1	/	/	0
COc1ccc(S(=O)(=O)N(C)C[C@@H]2Oc3ccc(NC(=O)C4CCCCC4)cc3CC(=O)N([C@@H](C)CO)C[C@@H]2C)cc1	-2	-4	/	/	0
C[C@H]1CN([C@@H](C)CO)S(=O)(=O)c2ccc(-c3cccc(F)c3)cc2O[C@@H]1CN(C)S(=O)(=O)c1ccccc1	-1	16*	/	/	0
C[C@H]1CN([C@@H](C)CO)C(=O)c2cc(NC(=O)CCN3CCOCC3)ccc2O[C@H]1CN(C)S(=O)(=O)c1ccc(F)cc1	-1	/	/	/	0
C[C@H](CO)N1C[C@H](C)[C@H](CN(C)Cc2ccccc2)Oc2ncc(C#Cc3ccc(F)cc3)cc2C1=O	1	-1	/	/	0
CC1CC(C)(C)NC(=S)N1CC(=O)NCc1ccc2c(c1)OCO2 (configuration not stated)	-5	-5	0	0	43*
SMILES	Casp6 inh	SIRT5 inh	NSD2 inh	UCH37 DUB inh	FGF22 binding
O=C(Cc1ccccc1)N[C@H]1CC[C@H](CC(=O)N2CCOCC2)O[C@@H]1CO	-1	4	/	/	1
C[C@@H]1CN([C@H](C)CO)S(=O)(=O)c2ccc(-c3ccncc3)cc2O[C@H]1CN(C)Cc1ccc(Oc2ccccc2)cc1	0	1	/	/	0
O=C(C[C@H]1CC[C@H]2[C@@H](COC[C@@H](O)CN2C(=O)Nc2ccc(Cl)c(Cl)c2)O1)NCc1ccc(Cl)c(Cl)c1	0	5	/	/	1.3*
C[C@H]1CN([C@@H](C)CO)C(=O)c2cccc(NC(=O)Nc3ccc(C(F)(F)F)cc3)c2O[C@H]1CN(C)S(C)(=O)=O	1	-2	/	/	0
CC(C)C#Cc1cnc2c(c1)C(=O)N([C@@H](C)CO)C[C@H](C)[C@@H](CN(C)C(=O)CCN1CCCCC1)O2	-3	-1	/	/	0
CC1=C(/C=C/C(C)=C/C=C/C(C)=C/CO)C(C)(C)CCC1	5	26*	/	78*	0
CC(=O)c1cccc(NC(=O)c2ccc3c(c2)OCO3)c1	-1	0	5	-1	0
O=C1CCn2c1c(O)c1ccccc1c2=O	95*	-1	26	/	0
CCOC(=O)c1ccc(NC(=O)O[C@H]2[C@H](OC(=O)Nc3ccccc3)[C@@H](OC(=O)Nc3ccccc3)[C@@H](OC)O[C@@H]2CO)cc1	3	20*	/	/	0
O=C(/C=C/c1c(Cl)nc2ccccn12)Nc1ccc(F)cc1	-2	4	-1	-186	44*
C[C@H]1CN([C@@H](C)CO)C(=O)c2c(c3ccccc3n2C)-c2ccccc2CO[C@H]1CN(C)Cc1ccc(-c2ccccc2)cc1	-3	9	/	/	-1
O=C1N/C(=C/c2cccn2-c2ccc(F)cc2)C(=O)N1Cc1ccccc1	/	/	0	-53	/
C[C@@H]1CCCCO[C@@H](CN(C)S(=O)(=O)c2cn(C)cn2)[C@@H](C)CN([C@@H](C)CO)C(=O)c2cc(NC(=O)Nc3ccc4c(c3)OCO4)ccc2O1	-1	-1	/	/	0
COc1ccccc1S(=O)(=O)N[C@@H]1C=C[C@H](CC(=O)N2CCN(C)CC2)O[C@H]1CO	10	-7	/	/	0
O=C(Cn1cc(COc2c(F)c(F)c(Br)c(F)c2F)nn1)c1ccc(O)cc1	4	0	/	/	1.8*
COc1cccc(C(=O)NN=C(CC(C)C)c2ccccc2)c1	/	/	/	4	/
C[C@@H]1CN([C@H](C)CO)C(=O)c2cc(C#CC(C)(C)O)cnc2O[C@H]1CN(C)C(=O)CC1CC1	-3	25*	/	/	0
O=c1[nH]c(CN2CCN(S(=O)(=O)/C=C/c3ccccc3)CC2)nc2cc(Cl)ccc12	-3	0	0	-11	0
COc1ccc(NC(=O)Nc2cccc3c2O[C@H](CN(C)C(=O)NC2CCCCC2)[C@H](C)CN([C@H](C)CO)C3=O)cc1	3	5	/	/	-1
CCCNC(=O)C1(C)CCCN(C(=O)C2(c3ccc(Cl)cc3)CCCC2)C1 (configuration not stated)	4	30*	-1	/	0
C[C@@H]1CN([C@H](C)CO)C(=O)c2cc(NS(=O)(=O)c3ccc(F)cc3)ccc2O[C@@H]1CN(C)Cc1ccc(-c2ccccc2)cc1	3	16*	/	/	0
CS(=O)(=O)NCCOc1ccc(S(=O)(=O)NCCOc2ccccc2)cc1	0	1	4	2	0
